ChEMBL document CHEMBL1138683 (J Med Chem, 2004)

Assays:
Mus musculus [1] = test: Anticonvulsant activity administered intra peritoneally to mouse for the protective index of toxicity by maximal electroshock test; T D50/ED50; type: functional
Rattus norvegicus [2] = test: Anticonvulsant activity administered orally to rat at maximal electro shock test; the interval in parenthesis stands for 95% confidence interval; type: functional; details: po
Mus musculus [3] = test: Anticonvulsant activity administered intra peritoneally to mouse at subcutaneous metrazol test; type: functional; details: sc
Mus musculus [4] = test: Anticonvulsant activity administered intra peritoneally to mouse at maximal electro shock test; the interval in parenthesis stands for 95% confidence interval; type: functional
Rattus norvegicus [5] = test: Anticonvulsant activity administered orally to rat for the protective index of toxicity by maximal electroshock test; T D50/ED50; type: functional
[6] = Anticonvulsant activity administered orally to rat for toxicity; details: in vivo, po
Rattus norvegicus [7] = test: Anticonvulsant activity administered orally to rat at subcutaneous metrazol test; type: functional
Rattus norvegicus [8] = test: Anticonvulsant activity administered orally to rat for protective index of subcutaneous metrazol test; type: functional
Mus musculus [9] = test: Anticonvulsant activity administered intra peritoneally to mouse for protective index of subcutaneous metrazol test; type: functional
[10] = Anti convulsant activity administered intra peritoneally to mouse for toxicity at 0.5 hr with dose of 100 mg/kg; 0/8= No of animals exhibiting toxicity /No of animals tested; type: organism-based; design: dose 100 mg/kg; details: in vivo, ip
[11] = Anti convulsant activity administered intra peritoneally to mouse for toxicity at 4 hr with dose of 100 mg/kg; 0/4= No of animals exhibiting toxicity /No of animals tested; type: organism-based; design: dose 100 mg/kg; details: in vivo, ip
Rattus norvegicus [12] = test: Anticonvulsant activity after oral administration of 30 mg/kg dose after 15 min in rats; +means 25% of the animals protected; type: functional, organism-based; design: dose 30 mg/kg
Method in brief: (§1)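 Oral dosing of rats at a single dose, compound dissolved or suspended in 0.5% methylcellulose. Protection in the MES or scMet test checked 15 min, 30 min, 1 h, 2 h and 4 h after dosing. Scored as 25/50/75/100% of animals protected (+ to ++++), – for none.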

Mus musculus [13] = test: Anti convulsant activity administered intra peritoneally to mouse at maximal electroshock test at 4 hr after the drug administered with dose of 30 mg/kg; 0/1= No of animals protected /No of animals tested; type: functional
[14] = Anti convulsant activity administered intra peritoneally to mouse for toxicity at 0.5 hr with dose of 30 mg/kg; 0/4= No of animals exhibiting toxicity /No of animals tested; type: organism-based; design: dose 30 mg/kg; details: in vivo, ip
Mus musculus [15] = test: Anti convulsant activity administered intra peritoneally to mouse at maximal electroshock test at 0.5 hr after the drug administered with dose of 300 mg/kg; 1/1= No of animals protected /No of animals tested; type: functional
Mus musculus [16] = test: Anti convulsant activity administered intra peritoneally to mouse for subcutaneous metrazol test at 0.5 h with dose of 300 mg/kg; 0/1= No of animals protected /No of animals tested; type: functional
[17] = Anti convulsant activity administered intra peritoneally to mouse for toxicity at 4 hr with dose of 300 mg/kg; 0/2= No of animals exhibiting toxicity /No of animals tested; type: organism-based; design: dose 300 mg/kg; details: in vivo, ip
Mus musculus [18] = test: Anti convulsant activity administered intra peritoneally to mouse for subcutaneous metrazol test at 4 hr after the drug administered with dose of 30 mg/kg; 0/1= No of animals protected /No of animals tested; type: functional; details: route intraperitoneal
Mus musculus [19] = test: Anti convulsant activity administered intra peritoneally to mouse at maximal electroshock test at 4 hr after the drug administered with dose of 100 mg/kg; 0/3= No of animals protected /No of animals tested; type: functional
[20] = Anti convulsant activity administered intra peritoneally to mouse for toxicity at 4 hr with dose of 30 mg/kg; 0/2= No of animals exhibiting toxicity /No of animals tested; type: organism-based; design: dose 30 mg/kg; details: in vivo, ip
[21] = Anti convulsant activity administered intra peritoneally to mouse for toxicity at 0.5 hr with dose of 300 mg/kg; 3/4= No of animals exhibiting toxicity /No of animals tested; type: organism-based; design: dose 300 mg/kg; details: in vivo, ip
Rattus norvegicus [22] = test: Anticonvulsant activity after oral administration of 30 mg/kg dose after 1 hr in rats; + means 25% of the animals protected; type: functional, organism-based; design: dose 30 mg/kg; method in brief: as §1
Mus musculus [23] = test: Anti convulsant activity administered intra peritoneally to mouse at maximal electroshock test at 0.5 h after the drug administered with dose of 30 mg/kg; 0/1= No of animals protected /No of animals tested; type: functional
Mus musculus [24] = test: Anti convulsant activity administered intra peritoneally to mouse at maximal electroshock test at 0.5 hr after the drug administered with dose of 100 mg/kg; 0/3= No of animals protected /No of animals tested; type: functional
Mus musculus [25] = test: Anti convulsant activity administered intra peritoneally to mouse for subcutaneous metrazol test at 4 hr with dose of 300 mg/kg; 0/1= No of animals protected /No of animals tested; type: functional
Mus musculus [26] = test: Anti convulsant activity administered intra peritoneally to mouse for subcutaneous metrazol test at 0.5 hr with dose of 30 mg/kg; 0/1= No of animals protected /No of animals tested; type: functional
Mus musculus [27] = test: Anti convulsant activity administered intra peritoneally to mouse for subcutaneous metrazol test at 4 hr after the drug administered with dose of 100 mg/kg; 0/1= No of animals protected /No of animals tested; type: functional
Mus musculus [28] = test: Anti convulsant activity administered intra peritoneally to mouse at maximal electroshock test at 4 hr after the drug administered with dose of 300 mg/kg; 0/1= No of animals protected /No of animals tested; type: functional
Mus musculus [29] = test: Anti convulsant activity administered intra peritoneally to mouse at maximal electroshock test at 4 hr after the drug administered with dose of 300 mg/kg; 1/1= No of animals protected /No of animals tested; type: functional
Rattus norvegicus [30] = test: Anticonvulsant activity after oral administration of 30 mg/kg dose after 15 min in rats; + means 25% of the animal protected; type: functional, organism-based; design: dose 30 mg/kg; method in brief: as §1
Mus musculus [31] = test: Anti convulsant activity administered intra peritoneally to mouse for subcutaneous metrazol test at 0.5 hr with dose of 100 mg/kg; 0/1= No of animals protected /No of animals tested; type: functional
[32] = Anti convulsant activity administered intra peritoneally to mouse for subcutaneous metrazol test at 4 hr with dose of 300 mg/kg; 4/4= No of animals protected /No of animals tested; type: ADME, organism-based; design: dose 300 mg/kg
Rattus norvegicus [33] = test: Anticonvulsant activity after oral administration of 100 mg/kg dose after 2 hr in rats; ++means 50% of the animals protected; type: functional, organism-based; design: dose 100 mg/kg; method in brief: as §1
[34] = Toxicity after oral administration of 100 mg/kg dose in rats;++++ means 100% animals exhibited toxicity; type: organism-based; design: dose 100 mg/kg, route oral; details: rat, in vivo
Method in brief: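 Rats dosed orally with compound dissolved or suspended in 0.5% methylcellulose (0.04 mL per 10 g body weight). Anticonvulsant protection (MES or scMet) and toxicity scored at 15 min, 30 min, 1 h, 2 h and 4 h after dosing. Graded in steps of 25% of animals protected or showing toxicity.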

[35] = Anti convulsant activity administered intra peritoneally to mouse for toxicity at 4 hr with dose of 300 mg/kg; 2/2= No of animals exhibiting toxicity /No of animals tested; type: organism-based; design: dose 300 mg/kg; details: in vivo, ip
Rattus norvegicus [36] = test: Anticonvulsant activity after oral administration of 100 mg/kg dose after 30 min in rats; ++ means 50% animals protected; type: functional, organism-based; design: dose 100 mg/kg; method in brief: as §1
Mus musculus [37] = test: Anti convulsant activity administered intra peritoneally to mouse at maximal electroshock test at 4 hr after the drug administered with dose of 100 mg/kg; 3/3= No of animals protected /No of animals tested; type: functional
Mus musculus [38] = test: Anti convulsant activity administered intra peritoneally to mouse at maximal electroshock test at 0.5 hr after the drug administered with dose of 100 mg/kg; 2/3= No of animals protected /No of animals tested; type: functional
[39] = Anti convulsant activity administered intra peritoneally to mouse for toxicity at 4 hr with dose of 100 mg/kg; 3/4= No of animals exhibiting toxicity /No of animals tested; type: organism-based; design: dose 100 mg/kg; details: in vivo, ip
Rattus norvegicus [40] = test: Anticonvulsant activity after oral administration of 30 mg/kg dose after 2 hr in rats; +means 25% of the animal is protected; type: functional, organism-based; design: dose 30 mg/kg; method in brief: as §1
Rattus norvegicus [41] = test: Anticonvulsant activity after oral administration of 30 mg/kg dose after 1 hr in rats;+ means 25% animals protected; type: functional, organism-based; design: dose 30 mg/kg; method in brief: as §1

CC1(C)C(C(=O)NCC(N)=O)C1(C)C showed a Ratio (Mus musculus [1]) of 1.5, an ED50 (Rattus norvegicus [2]) of 82 mg/kg and an ED50 (Mus musculus [3]) of 115 mg/kg. The ED50 (Mus musculus [4]) was 173 mg/kg, the Activity (Rattus norvegicus [5]) was greater than 6.1 and the TD50 [6] was greater than 500 mg/kg. It also gave an ED50 (Rattus norvegicus [7]) greater than 250 mg/kg, an Activity (Rattus norvegicus [8]) of -2 and an Activity (Mus musculus [9]) of 2.3.
For CC(O)CNC(=O)C1C(C)(C)C1(C)C (configuration not stated), the Toxicity [10] was 0, the Toxicity [11] was 0 and the Activity (Rattus norvegicus [12]) was 25% of the animals protected. For the same compound, the Activity (Mus musculus [13]) was 0, the Toxicity [14] was 0 and the Activity (Mus musculus [15]) was 1. For the same compound, the Activity (Mus musculus [16]) was 0, the Toxicity [17] was 0 and the Activity (Mus musculus [18]) was 0. It also gave an Activity (Mus musculus [19]) of 0, a Toxicity [20] of 0 and a Toxicity [21] of 3. For the same compound, the Activity (Rattus norvegicus [22]) was 25% of the animals protected, the Activity (Mus musculus [23]) was 0 and the Activity (Mus musculus [24]) was 0. The Activity (Mus musculus [25]) was 0, the Activity (Mus musculus [26]) was 0 and the Activity (Mus musculus [27]) was 0. It also gave an Activity (Mus musculus [28]) of 0.
CC1(C)C(C(=O)NC(N)=S)C1(C)C gave a Toxicity [10] of 0, an Activity (Mus musculus [29]) of 1 and an Activity (Mus musculus [13]) of 0. The Activity (Rattus norvegicus [30]) was 25% animals protected, the Activity (Mus musculus [31]) was 0 and the Toxicity [32] was 4. The Toxicity [14] was 0, the “Anticonvulsant Activity” value (Rattus norvegicus [33]) was 50% of the animals protected and the Activity (Mus musculus [15]) was 1. For the same compound, the Activity (Mus musculus [16]) was 0, the Toxicity [34] was 100% animals exhibited toxicity and the Activity (Mus musculus [18]) was 0. It also gave a Toxicity [20] of 0, a Toxicity [35] of 2 and an Activity (Rattus norvegicus [36]) of 25% animals protected. For the same compound, the Activity (Mus musculus [37]) was 3, the Activity (Mus musculus [38]) was 2 and the Toxicity [39] was 3. The Activity (Rattus norvegicus [40]) was 25% animals protected, the Activity (Mus musculus [23]) was 0 and the Activity (Rattus norvegicus [41]) was 25% animals protected. The Activity (Mus musculus [25]) was 0, the Activity (Mus musculus [26]) was 0 and the Activity (Mus musculus [27]) was 0.
